According to ChEMBL document CHEMBL4834416, “The Discovery of Novel ACA Derivatives as Specific TRPM2 Inhibitors that Reduce Ischemic Injury Both In Vitro and In Vivo” (J Med Chem, 2021):
The source made the active and inactive calls. The calls are words filed in the database; no cut-off is given here.

Assays:
[1] = Half life in C57BL/6 mouse plasma at 0.3 mg/kg, iv by LC-MS/MS analysis; format: ADME, organism-based
[2] = Tmax in C57BL/6 mouse plasma at 1 mg/kg, iv by LC-MS/MS analysis; format: ADME, organism-based
[3] = Cmax in C57BL/6 mouse plasma at 1 mg/kg, iv by LC-MS/MS analysis; format: ADME, organism-based; design: route intravenous, dose 1 mg/kg
[4] = MRT in C57BL/6 mouse plasma at 0.3 mg/kg, iv by LC-MS/MS analysis; format: ADME, organism-based
[5] = Clearance in C57BL/6 mouse plasma at 10 mg/kg, IG by LC-MS/MS analysis; format: ADME, organism-based; conditions: po
[6] = AUC (0 to infinitive) in C57BL/6 mouse plasma at 3 mg/kg, iv by LC-MS/MS analysis; format: ADME, organism-based; design: time infinity, route intravenous, dose 3 mg/kg
[7] = Half life in C57BL/6 mouse plasma at 100 mg/kg, IG by LC-MS/MS analysis; format: ADME, organism-based; conditions: po
[8] = MRT in C57BL/6 mouse plasma at 1 mg/kg, iv by LC-MS/MS analysis; format: ADME, organism-based
[9] = Cmax in C57BL/6 mouse plasma at 100 mg/kg, IG by LC-MS/MS analysis; format: ADME, organism-based; design: route […], dose 100 mg/kg; conditions: po
[10] = AUC (0 to infinitive) in C57BL/6 mouse plasma at 100 mg/kg, IG by LC-MS/MS analysis; format: ADME, organism-based; design: route […], time infinity, dose 100 mg/kg; conditions: po
[11] = Toxicity in C57BL/6 mouse assessed as adverse effect at 100 mg/kg, IG; format: organism-based; conditions: in vivo, po
[12] = test system: Mus musculus; assay: Neuroprotective activity in mouse model of transient middle cerebral artery occlusion-induced cerebral ischemia-reperfusion injury assessed as reduction in infarct volume at 0.3 mg/kg, iv treated for 3 hrs after onset of reperfusion by TTC staining based assay (reference value: 52 +/- 1.7%); format: functional; design: scale not given: the % may be the effect or the level left
[13] = AUC (0 to infinitive) in C57BL/6 mouse plasma at 10 mg/kg, IG by LC-MS/MS analysis; format: ADME, organism-based; design: route […], time infinity, dose 10 mg/kg; conditions: po
[14] = test system: SH-SY5Y; assay: Neuroprotective activity against oxygen glucose deprivation/reperfusion-induced cell death in human SH-SY5Y cells assessed as cell viability at 1 to 30 uM […] by CCK8 assay relative to control; format: functional; conditions: dose 1-30 µM
[15] = test system: Mus musculus; assay: Neuroprotective activity in mouse model of transient middle cerebral artery occlusion-induced cerebral ischemia-reperfusion injury assessed as reduction neurological score at 3 mg/kg, iv treated for 3 hrs after onset of reperfusion by TTC staining based assay (reference value: 2.4 +/- 0.5); format: functional
[16] = test system: Mus musculus; assay: Neuroprotective activity in mouse model of transient middle cerebral artery occlusion-induced cerebral ischemia-reperfusion injury assessed as reduction neurological score at 0.3 mg/kg, iv treated for 3 hrs after onset of reperfusion by TTC staining based assay relative to control; format: functional, organism-based
[17] = Tmax in C57BL/6 mouse plasma at 0.3 mg/kg, iv by LC-MS/MS analysis; format: ADME, organism-based
[18] = AUC (0 to t) in C57BL/6 mouse plasma at 1 mg/kg, iv by LC-MS/MS analysis; format: ADME, organism-based; design: dose 1 mg/kg
[19] = Clearance in C57BL/6 mouse plasma at 1 mg/kg, iv by LC-MS/MS analysis; format: ADME, organism-based
[20] = Clearance in C57BL/6 mouse plasma at 0.3 mg/kg, iv by LC-MS/MS analysis; format: ADME, organism-based
[21] = Half life in C57BL/6 mouse plasma at 10 mg/kg, IG by LC-MS/MS analysis; format: ADME, organism-based; conditions: po
[22] = biological target: T1, Phospholipase A2 (Homo sapiens, UniProt P04054); assay: Inhibition of PLA2 (unknown origin) using soybean phosphatidylcholine as substrate at 3 uM preincubated for 30 mins followed incubated for 60 mins after substrate addition by microplate reader relative to control
Method in brief: (§1)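 PLA2 (4 μg/L in PBS) was preincubated 30 min at 37 °C with inhibitor in 125 mM Tris. Substrate was then added for 60 min: soybean phosphatidylcholine with Tris, CaCl₂, sodium deoxycholate and 0.5% Triton X-100. Liberated free fatty acids were quantified colorimetrically at OD550. Results are % inhibition versus enzyme without inhibitor, n = 3.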

[23] = Oral bioavailability in C57BL/6 mouse plasma at 1 mg/kg, IG by LC-MS/MS analysis; format: ADME, organism-based
[24] = test system: Mus musculus; assay: Neuroprotective activity in mouse model of transient middle cerebral artery occlusion-induced cerebral ischemia-reperfusion injury assessed as reduction in infarct volume at 1 mg/kg, iv treated for 3 hrs after onset of reperfusion by TTC staining based assay (reference value: 52 +/- 1.7%); format: functional; design: scale not given: the % may be the effect or the level left
[25] = Cmax in C57BL/6 mouse plasma at 10 mg/kg, IG by LC-MS/MS analysis; format: ADME, organism-based; design: route […], dose 10 mg/kg; conditions: po
[26] = AUC (0 to t) in C57BL/6 mouse plasma at 10 mg/kg, IG by LC-MS/MS analysis; format: ADME, organism-based; design: dose 10 mg/kg; conditions: po
[27] = test system: Mus musculus; assay: Neuroprotective activity in mouse model of transient middle cerebral artery occlusion-induced cerebral ischemia-reperfusion injury assessed as reduction neurological score at 1 mg/kg, iv treated for 3 hrs after onset of reperfusion by TTC staining based assay relative to control; format: functional, organism-based
[28] = Half life in C57BL/6 mouse plasma at 1 mg/kg, iv by LC-MS/MS analysis; format: ADME, organism-based
[29] = MRT in C57BL/6 mouse plasma at 10 mg/kg, IG by LC-MS/MS analysis; format: ADME, organism-based; conditions: po
[30] = Cmax in C57BL/6 mouse plasma at 3 mg/kg, iv by LC-MS/MS analysis; format: ADME, organism-based; design: route intravenous, dose 3 mg/kg
[31] = Cmax in C57BL/6 mouse plasma at 0.3 mg/kg, iv by LC-MS/MS analysis; format: ADME, organism-based; design: route intravenous, dose 0.3 mg/kg
[32] = test system: SH-SY5Y; assay: Neuroprotective activity against oxygen glucose deprivation/reperfusion-induced cell death in human SH-SY5Y cells assessed as cell viability at 0.3 uM […] for 12 hrs by CCK8 assay relative to control; format: functional; conditions: read-out: Activity
[33] = biological target: Transient receptor potential cation channel subfamily M member 2 (Homo sapiens, UniProt O94759); assay: Inhibition of human TRPM2 expressed in HEK293T cells assessed as suppression of H2O2-induced calcium flux at 1 uM measured after 30 mins by Fluo-3/AM assay; format: cell-based
[34] = biological target: T1, Phospholipase A2; assay: Inhibition of PLA2 (unknown origin) using soybean phosphatidylcholine as substrate at 10 uM preincubated for 30 mins followed incubated for 60 mins after substrate addition by microplate reader relative to control; method in brief: as §1
[35] = biological target: Transient receptor potential cation channel subfamily M member 8 (Homo sapiens, UniProt Q7Z2W7); assay: Inhibition of human TRPM8 expressed in HEK293T cells assessed as blocked of menthol-activated current at 10 uM by whole cell patch clamp electrophysiology relative to control; format: cell-based
Method in brief: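 Whole-cell patch clamp was run at room temperature on HEK293T cells transiently cotransfected with human TRPM8 plus GFP, 24–48 h before recording. ECS was 145 NaCl, 5.6 KCl, 2 MgCl₂, 1.2 CaCl₂, 10 HEPES, pH 7.2. Current was activated with 1 mM menthol, and compound was perfused at least 60 s after it stabilized. Inhibition was calculated relative to stable agonist current minus residual current; n = 3–6.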

T1 sequence (P04054 23-148 limits assumed): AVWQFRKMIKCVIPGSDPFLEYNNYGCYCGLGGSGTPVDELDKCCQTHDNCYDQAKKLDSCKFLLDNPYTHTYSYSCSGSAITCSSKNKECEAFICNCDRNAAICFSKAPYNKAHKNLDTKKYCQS
Transient receptor potential cation channel subfamily M member 8, sequence (Q7Z2W7 whole entry, looked up, the tested form may be a part): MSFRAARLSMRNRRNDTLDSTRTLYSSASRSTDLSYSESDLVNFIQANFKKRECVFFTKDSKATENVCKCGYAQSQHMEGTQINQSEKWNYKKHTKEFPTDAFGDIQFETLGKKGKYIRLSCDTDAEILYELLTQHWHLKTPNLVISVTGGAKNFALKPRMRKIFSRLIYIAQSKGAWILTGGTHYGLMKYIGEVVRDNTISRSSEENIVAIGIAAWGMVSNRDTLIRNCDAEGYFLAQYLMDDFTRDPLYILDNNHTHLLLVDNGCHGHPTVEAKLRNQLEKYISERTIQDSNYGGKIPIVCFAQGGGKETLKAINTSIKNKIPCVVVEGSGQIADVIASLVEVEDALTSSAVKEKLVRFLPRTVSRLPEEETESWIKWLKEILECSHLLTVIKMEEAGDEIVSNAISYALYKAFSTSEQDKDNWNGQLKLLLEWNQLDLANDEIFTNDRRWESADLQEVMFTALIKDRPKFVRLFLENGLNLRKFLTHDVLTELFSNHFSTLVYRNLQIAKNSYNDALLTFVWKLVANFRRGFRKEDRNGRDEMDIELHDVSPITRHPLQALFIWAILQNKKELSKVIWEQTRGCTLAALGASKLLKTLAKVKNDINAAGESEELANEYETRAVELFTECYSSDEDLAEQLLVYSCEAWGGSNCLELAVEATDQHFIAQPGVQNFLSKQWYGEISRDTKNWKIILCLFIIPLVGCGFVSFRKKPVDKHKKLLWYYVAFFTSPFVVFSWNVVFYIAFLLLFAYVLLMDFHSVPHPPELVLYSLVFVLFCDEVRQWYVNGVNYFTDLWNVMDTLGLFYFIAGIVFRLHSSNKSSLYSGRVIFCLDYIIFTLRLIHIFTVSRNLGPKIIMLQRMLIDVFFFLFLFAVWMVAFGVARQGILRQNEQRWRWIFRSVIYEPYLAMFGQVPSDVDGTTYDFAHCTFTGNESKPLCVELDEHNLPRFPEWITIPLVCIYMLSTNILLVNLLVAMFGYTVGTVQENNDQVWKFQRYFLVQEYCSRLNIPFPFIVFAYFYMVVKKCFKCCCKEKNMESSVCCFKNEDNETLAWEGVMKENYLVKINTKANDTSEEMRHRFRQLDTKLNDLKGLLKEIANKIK
Transient receptor potential cation channel subfamily M member 2, sequence (O94759 whole entry): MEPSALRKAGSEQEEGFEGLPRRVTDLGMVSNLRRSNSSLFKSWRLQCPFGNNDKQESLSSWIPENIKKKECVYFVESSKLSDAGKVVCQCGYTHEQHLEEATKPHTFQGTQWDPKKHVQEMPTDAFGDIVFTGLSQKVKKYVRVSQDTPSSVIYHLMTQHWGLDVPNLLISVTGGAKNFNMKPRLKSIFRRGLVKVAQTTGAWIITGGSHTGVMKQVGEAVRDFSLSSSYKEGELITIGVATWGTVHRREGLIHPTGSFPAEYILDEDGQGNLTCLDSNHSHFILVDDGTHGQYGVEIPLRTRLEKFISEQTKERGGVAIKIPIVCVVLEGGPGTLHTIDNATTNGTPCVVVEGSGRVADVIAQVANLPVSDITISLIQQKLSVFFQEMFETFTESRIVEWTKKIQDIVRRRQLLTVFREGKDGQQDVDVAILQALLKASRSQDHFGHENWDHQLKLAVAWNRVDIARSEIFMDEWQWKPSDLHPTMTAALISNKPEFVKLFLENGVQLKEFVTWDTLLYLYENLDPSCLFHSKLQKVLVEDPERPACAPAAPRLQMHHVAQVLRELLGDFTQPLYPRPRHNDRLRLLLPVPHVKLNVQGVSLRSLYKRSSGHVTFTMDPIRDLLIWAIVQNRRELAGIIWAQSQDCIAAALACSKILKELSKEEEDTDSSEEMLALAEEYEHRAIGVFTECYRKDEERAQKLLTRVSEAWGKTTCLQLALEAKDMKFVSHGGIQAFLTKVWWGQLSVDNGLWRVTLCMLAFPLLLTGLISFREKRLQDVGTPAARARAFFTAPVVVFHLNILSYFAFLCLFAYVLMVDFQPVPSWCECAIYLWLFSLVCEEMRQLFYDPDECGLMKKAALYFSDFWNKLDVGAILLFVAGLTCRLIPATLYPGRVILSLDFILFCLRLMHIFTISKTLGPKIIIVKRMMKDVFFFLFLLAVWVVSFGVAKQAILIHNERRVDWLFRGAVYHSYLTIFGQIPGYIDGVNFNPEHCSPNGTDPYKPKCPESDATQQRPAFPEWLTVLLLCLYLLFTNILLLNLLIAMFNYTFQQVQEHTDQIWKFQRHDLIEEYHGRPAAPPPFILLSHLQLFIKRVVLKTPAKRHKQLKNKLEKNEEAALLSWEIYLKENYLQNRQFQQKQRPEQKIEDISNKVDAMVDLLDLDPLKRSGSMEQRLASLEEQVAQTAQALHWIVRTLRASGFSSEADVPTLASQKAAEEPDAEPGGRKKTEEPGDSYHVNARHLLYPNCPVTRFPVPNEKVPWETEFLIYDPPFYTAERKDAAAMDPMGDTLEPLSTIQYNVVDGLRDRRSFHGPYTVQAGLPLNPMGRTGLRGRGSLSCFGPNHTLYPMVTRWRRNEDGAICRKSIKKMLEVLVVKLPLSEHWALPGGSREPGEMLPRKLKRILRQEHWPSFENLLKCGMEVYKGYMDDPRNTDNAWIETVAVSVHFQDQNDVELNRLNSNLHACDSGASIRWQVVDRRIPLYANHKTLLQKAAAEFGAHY

Which half-life [1] does the source give for `O=C(/C=C/c1ccc(-c2cccc(C(F)(F)F)c2)cc1)Nc1ccccc1C(=O)O` here?
The half-life was 55.8 min.

And the Tmax [2]?
Its Tmax is 4.8 min.

What about the Cmax [3] of the same compound?
Its Cmax is 13000 ng/mL.

What about the MRT [4] of the same compound?
The MRT was 1.19 h.

And the CL/F [5]?
Its CL/F is 1.04 mL/min/kg.

And the AUC(0-inf) [6]?
Its AUC(0-inf) is 40900 ng·h/mL.

What about the half-life [7] of the same compound?
Its half-life is 217 min.

And the MRT [8]?
The MRT was 1.7 h.

And the Cmax [9]?
Its Cmax is 168 µg/mL.

What about the AUC(0-inf) [10] of the same compound?
The AUC(0-inf) was 1870 µg·h/mL.

And the Activity [11]?
The Activity was “Non-Toxic”.

And the Activity [12]?
Its Activity is 39.8%.

And the AUC(0-inf) [13]?
Its AUC(0-inf) is 160 µg·h/mL.

What about the Activity [14] of the same compound?
Its Activity is 80%.

What about the Activity [15] of the same compound?
The Activity was 1.8.

What about the Activity [16] of the same compound?
The Activity was “inactive”.

And the Tmax [17]?
The Tmax was 4.8 min.

And the AUC(0-t) [18]?
The AUC(0-t) was 18500 ng·h/mL.

What about the clearance [19] of the same compound?
Its clearance is 0.882 mL/min/kg.

What about the clearance [20] of the same compound?
The clearance was 0.917 mL/min/kg.

And the half-life [21]?
Its half-life is 85.2 min.

What about the inhibition [22] of the same compound?
Its inhibition is 7.8%.

And the bioavailability [23]?
The bioavailability was 84.8%.

What about the Activity [24] of the same compound?
Its Activity is 38.5%.

And the Cmax [25]?
Its Cmax is 58.4 µg/mL.

What about the AUC(0-t) [26] of the same compound?
Its AUC(0-t) is 157 µg·h/mL.

And the Activity [27]?
The Activity was “inactive”.

And the half-life [28]?
Its half-life is 102 min.

What about the MRT [29] of the same compound?
Its MRT is 2.25 h.

What about the Cmax [30] of the same compound?
Its Cmax is 24300 ng/mL.

What about the Cmax [31] of the same compound?
The Cmax was 5070 ng/mL.

What about the viability at 0.3 µM [32] of the same compound?
Its viability at 0.3 µM is 68.7%.

And the inhibition [33]?
The inhibition was > 45%.

And the inhibition [34]?
Its inhibition is 14.8%.

What about the inhibition [35] of the same compound?
Its inhibition is 22.6%.
